VLA-4 inh – inhibition in a human VLA-4 binding assay | P13612 | VLA-4 expressing cells, ligand binding flow cytometry | inhibition, % (about 7 µM as worked out from the volumes in the protocol) | 330,000 tested, 0.2% active; in the data active = inhibition above about 50%
Target sequence (P13612 whole entry, looked up): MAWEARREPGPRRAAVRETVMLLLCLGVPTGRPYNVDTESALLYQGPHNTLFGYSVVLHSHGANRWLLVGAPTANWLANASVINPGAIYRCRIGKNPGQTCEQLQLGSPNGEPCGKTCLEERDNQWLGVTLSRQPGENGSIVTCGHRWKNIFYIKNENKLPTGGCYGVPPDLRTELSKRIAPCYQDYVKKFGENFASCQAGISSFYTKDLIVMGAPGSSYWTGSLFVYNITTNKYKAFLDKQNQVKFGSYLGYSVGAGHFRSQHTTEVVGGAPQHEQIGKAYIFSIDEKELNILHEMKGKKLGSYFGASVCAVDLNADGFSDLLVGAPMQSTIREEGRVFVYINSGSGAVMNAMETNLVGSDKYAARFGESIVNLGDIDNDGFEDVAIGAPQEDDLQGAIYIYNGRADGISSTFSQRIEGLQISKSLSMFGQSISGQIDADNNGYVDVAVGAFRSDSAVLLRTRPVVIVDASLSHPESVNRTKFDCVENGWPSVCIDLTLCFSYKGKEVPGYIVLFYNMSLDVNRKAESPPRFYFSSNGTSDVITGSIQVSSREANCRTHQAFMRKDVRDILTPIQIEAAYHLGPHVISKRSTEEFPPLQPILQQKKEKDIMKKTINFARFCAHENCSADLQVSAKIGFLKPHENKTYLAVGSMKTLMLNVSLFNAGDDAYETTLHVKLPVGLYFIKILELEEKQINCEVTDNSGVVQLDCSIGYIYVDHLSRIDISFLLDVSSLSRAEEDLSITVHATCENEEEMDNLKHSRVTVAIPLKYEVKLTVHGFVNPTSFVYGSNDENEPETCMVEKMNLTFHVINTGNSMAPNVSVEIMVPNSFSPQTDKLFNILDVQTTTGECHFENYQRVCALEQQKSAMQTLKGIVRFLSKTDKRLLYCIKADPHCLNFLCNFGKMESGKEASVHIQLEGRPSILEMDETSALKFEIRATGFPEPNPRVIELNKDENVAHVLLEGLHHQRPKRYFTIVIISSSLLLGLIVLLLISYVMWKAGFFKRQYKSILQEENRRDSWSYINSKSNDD
DAGLB inh – diacylglycerol lipase beta (human) inhibition; Q8NCG7; HEK293T DAGLB membrane lysate, EnzChek fluorogenic substrate; inhibition, % at 5.17 µM; 340,000 tested, 0.059% active; in the data active = inhibition above about 34%;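 note: 0% = enzyme with vehicle and 100% = wells lacking enzyme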
Granule exo inh – blocks lytic granule exocytosis; AID 651702; inhibition, % at 10 µM; 360,000 tested, 0.66% active; TALL-104 LAMP-1 surface exposure, flow cytometry; cells stimulated with thapsigargin and PMA;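 active = inhibition above about 55%, limit read from the data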
ABCB6 inh MLPCN – blocks the human ABCB6 transporter; Q9NP58; K562-ABCB6 porphyrin accumulation, flow cytometry, 1 h; hits give low values; fluorescence ratio to DMSO, % at 10 µM; 360,000 tested, 0.19% active; AID 602162;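 active = fluorescence ratio to DMSO below 75%, the collection mean minus 3 SD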;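 note: signal is porphyrin accumulated inside mitochondria; 100% equals median channel fluorescence of DMSO control wells; lower ratio means ABCB6 inhibition with less porphyrin fluorescence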
FGF22 binding-1 – binders of recombinant human FGF22 by thermal shift. activity (Tm shift, normalised), % at 9.99 µM. Q9HCT0. AID 651658. 340,000 tested, 1.5% active. SYPRO orange fluorescence; percent of sucrose octasulfate shift, DMSO zero;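 active = mean Tm shift, scaled 0 neutral to 100 positive control, at about 1.3% or above, every replicate too, limit read from the data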
MT1-MMP act inh – MT1-MMP (human) activation inhibition; 360,000 tested, 0.061% active; GFP/RFP ratio change, % at 20 µM; HT1080 RFP-PRO-GFP cells, GFP/RFP ratio fluorescence, overnight; percent of plate control window, DMSO zero; AID 651647; P50281;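 active = GFP/RFP ratio change of at least 30% with cell ATP level not reduced by more than half and red fluorescence within 50% of control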
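system = RFP-PRO-GFP reporter HT1080 cells | dosing = 20 µM single dose, 1% DMSO | timing = overnight cell settling, then overnight compound exposure, 37 °C, 5% CO2 | read-out basis = GFP/RFP fluorescence ratio | controls = DMSO and RFP-L50D-GFP cell wells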
FGF22 binding-2 – binds human FGF22 shifting its melting temperature. shares compounds with FGF22 binding-1. recombinant FGF22 thermal shift, SYPRO orange fluorescence. thermal shift activity, °C (ΔTm) at 38 µM. 1,000 tested, 2% active;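 active = fitted rise in melting shift crosses a set limit at or below the top valid dose tested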
SYPRO no-protein – compound-only SYPRO artifact for FGF22 binders | AC50, µM (top dose mostly 38 µM) | AID 743019 | 1,000 tested, 2% active | compound-only SYPRO orange thermal shift counter-screen, no protein | shares compounds with FGF22 binding-1;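 active = rising signal whose fitted curve reaches the 0.54 level within the top valid dose, showing a melting point, actives reach about 13 µM in these data; inactive = the rest, including activity in the opposite direction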; note: value is where the raw curve crosses a fixed level and not half-maximal
Active calls of the source: *; i = inactive; . = not tested or not shown; [ ] = dose if it differs, or a comment. Most compounds without a hit are left out; they make up all but 2% or so of the library.

SMILES	VLA-4 inh	DAGLB inh	Granule exo inh	ABCB6 inh MLPCN	FGF22 binding-1	MT1-MMP act inh	FGF22 binding-2	SYPRO no-protein
CCCn1c(SCc2nc3ccccc3s2)n[nH]c1=O	1.2	-1.9	4.9	103.0	0.0	1.8	.	.
O=C(C[C@H]1CC[C@@H](NC(=O)CC2CC2)[C@@H](CO)O1)NCc1ccc(Cl)cc1	.	.	.	.	0.1	.	.	.
O=C(N/N=C/c1ccc(-c2cccc([N+](=O)[O-])c2)o1)c1ccc([N+](=O)[O-])cc1	-2.5	0.7	1.0	95.0	1.6*	4.2	-0.096	i
O=C(NCC1CC1)[C@@H]1[C@@H](CO)[C@@H]2Cn3c(ccc(-c4cccnc4)c3=O)[C@H]1N2C(=O)C1CCCCC1	.	.	.	.	0.1	.	.	.
Cn1ncc2c(Nc3ccc(O)cc3)nc(Cl)nc21	-3.1	3.5	-6.7	97.0	26.4*	4.4	-0.002	i
Cc1cc(C)n(-c2ccc(C(=O)Nc3ccc(S(=O)(=O)N(C)C)cc3)cc2)n1	-21.6	-0.1	9.2	98.0	1.5*	-7.8	-0.24	i
CCC(=O)N[C@@H]1C=C[C@H](CC(=O)NCc2ccccc2OC)O[C@@H]1CO	.	.	.	.	0.4	.	.	.
CCN(CC)c1ccc(C=Nc2cccc(S(=O)(=O)N3CCOCC3)c2)c(O)c1	2.3	-3.3	3.5	101.0	0.4	2.6	.	.
CCCNC(=O)N1C[C@@H]2[C@H](c3ccccc31)[C@H](CO)N2Cc1ccc(F)cc1	.	.	.	.	1.3*	.	0.051	i
Cc1ccc(-c2c(C(=O)O)c(C(=O)O)c3n2CCC3)cc1	-3.5	1.5	-3.2	90.0	0.2	0.8	.	.
Cc1ccc(S(=O)(=O)Nc2cccc(S(=O)(=O)Nc3ccccc3C(=O)O)c2)c(C)c1	4.5	5.9	-1.0	100.0	1.4*	1.6	-0.06	i
CCOC(=O)c1c(C)oc2cc(Br)c(O)c(Br)c12	3.6	-1.0	0.8	98.0	1.4*	4.2	0.025	i
Nc1nc(O)c(Sc2ccccc2[N+](=O)[O-])c(=O)[nH]1	-2.2	1.4	11.7	107.0	1.9*	4.1	0.026	i
C/C=C/c1ccc([C@H]2[C@@H](CO)N(CC3CCOCC3)C23CN(C(=O)COC)C3)cc1	.	.	.	.	1.7*	.	0.184[42 µM]	i
COc1cccc(NC(=O)CN2CCN(S(=O)(=O)c3ccc(F)cc3)CC2)c1	9.6	-1.9	-1.7	101.0	28.4*	0.3	0.208	i
CCCC(=O)Nc1ccc(C(=O)Nc2ccc([N+](=O)[O-])cc2OC)cc1	-1.6	-3.7	5.1	78.0	1.4*	1.8	-0.173	i
O=C(N/N=C/c1cccc(O)c1)c1cc(-c2ccc3c(c2)OCO3)n[nH]1	41.2	-0.2	3.5	93.0	1.9*	7.0	0.085	i
CCCNC(=O)[C@H]1[C@H](CO)[C@H]2Cn3c(ccc(C4=CCCCC4)c3=O)[C@@H]1N2CC	.	.	.	.	-0.1	.	.	.
COc1ccccc1NC(=O)N[C@@H]1CC[C@H](CCn2cc(-c3ccccc3OC)nn2)O[C@@H]1CO	.	.	.	.	1.3*	.	0.132	i
CO[C@H](CN(C)C(=O)c1ccc2c(c1)OCO2)[C@@H](C)CN([C@@H](C)CO)S(=O)(=O)c1ccc(C)cc1	.	.	.	.	-0.1	.	.	.
CCS(=O)(=O)N1CCCCN2[C@H](CO)[C@H](c3ccc(C#CC(C)(C)O)cc3)[C@H]2C1	.	.	.	.	0.0	.	.	.
O=C(COc1cccc(Cl)c1)NCC(c1cccs1)N1CCOCC1 (stereo not given)	-5.1	-0.5	-1.2	94.0	1.6*	0.7	-0.063	i
Cc1noc(C)c1NC(=O)Nc1ccc2c(c1)CC(=O)N([C@@H](C)CO)C[C@@H](C)[C@H](CN(C)Cc1ccccc1)O2	.	.	.	.	-0.7	.	.	.
Cc1nc2ccc(Br)cc2c(-c2ccccc2)c1C(=O)O	7.1	1.6	-2.6	98.0	29.3*	2.9	0.106	i
